# Biological target: T1, GFP-myo1e-tail (His6-GFP-myo1e-tail) (Homo sapiens, UniProt Q12965)
# T1 sequence (Q12965 710-1108): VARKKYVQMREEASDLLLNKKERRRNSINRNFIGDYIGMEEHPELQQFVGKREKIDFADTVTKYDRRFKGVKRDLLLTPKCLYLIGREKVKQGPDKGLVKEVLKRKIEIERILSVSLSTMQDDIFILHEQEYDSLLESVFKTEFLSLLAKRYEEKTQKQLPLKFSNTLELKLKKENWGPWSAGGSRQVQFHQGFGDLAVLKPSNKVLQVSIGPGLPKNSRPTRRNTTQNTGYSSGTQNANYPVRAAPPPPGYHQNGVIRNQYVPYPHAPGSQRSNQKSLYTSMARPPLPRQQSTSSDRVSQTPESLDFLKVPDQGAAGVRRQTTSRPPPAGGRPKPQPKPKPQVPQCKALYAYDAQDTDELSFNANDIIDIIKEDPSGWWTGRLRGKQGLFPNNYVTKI
# Test: LUV sedimentation, GFP fluorescence of supernatant
# Assay type: binding
# Procedure, shortened: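 His6-GFP-myo1e-tail co-expressed with calmodulin in Sf9 cells, purified on Ni-NTA then MonoS, and quantified by A488 (ε 55,000 M⁻¹cm⁻¹). 40 nM protein was mixed with sucrose-loaded 100-nm LUVs (e.g., DOPC with 2% phosphoinositide) in HNa100 (10 mM HEPES pH 7.0, 100 mM NaCl, 1 mM EGTA, 1 mM DTT) with 1 µM calmodulin and 0.25 mg/ml GST. Spun 150,000 × g, 30 min, 25°C; supernatant GFP fluorescence read. Hyperbolic fit gave K_eff versus total lipid.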
row,Kd,SMILES
1,3.2 ± 0.4 µM,"CCCCCCCC/C=C\CCCCCCCC(=O)OC[C@H](COP(=O)(O)O[C@H]1[C@H](O)[C@@H](OP(=O)(O)O)[C@H](OP(=O)(O)O)[C@@H](OP(=O)(O)O)[C@H]1O)OC(=O)CCCCCCC/C=C\CCCCCCCC [2% 18:1 PtdIns(3,4,5)P3, 1,2-dioleoyl-sn-glycerol-3-phospho-(1’-myo-inositol-3’,4’,5’-trisphosphate)]"
2,13 ± 2.1 µM,"CCCCCCCC/C=C\CCCCCCCC(=O)OC[C@H](COP(=O)(O)O[C@@H]1[C@H](O)[C@H](OP(=O)(O)O)[C@@H](O)[C@H](OP(=O)(O)O)[C@H]1O)OC(=O)CCCCCCC/C=C\CCCCCCCC [2% 18:1 PtdIns(3,5)P2, 1,2-dioleoyl-sn-glycerol-3-phospho-(1’-myo-inositol-3’,5’-bisphosphate)]"
3,> 400 µM,"CCCCCCCC/C=C\CCCCCCCC(=O)OC[C@H](COP(=O)([O-])OCC[N+](C)(C)C)OC(=O)CCCCCCC/C=C\CCCCCCCC [100% DOPC, 1,2-dioleoyl-sn-glycero-3-phosphocholine]"

row,SMILES,Kd
1,"CCCCCCCC/C=C\CCCCCCCC(=O)OC[C@H](COP(=O)(O)OC[C@H](N)C(=O)O)OC(=O)CCCCCCC/C=C\CCCCCCCC [80% DOPS, 1,2-dioleoyl-sn-glycero-3-phospho-L-serine]",0.51 ± 0.1 µM

# — article PMC2976041 (Biochemistry, 2010)
